MC4R barr agon: activates human MC4R beta-arrestin recruitment; U2OS MC4R beta-arrestin complementation, luminescence; percent of melanotan II response, DMSO zero; activation, % at 8.9 µM; 360,000 compounds, 0.98% hits; AID 540308;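 active = activation above a per-plate cutoff, the mean activation of sample wells on that plate plus 3 SD, cut at about 8% in these data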
SMARCA2 act: SMARCA2 function activation, primary screen; MG213 cells, MMTV-luciferase reporter, dexamethasone, overnight; activation, % at 9.1 µM; 370,000 compounds, 1% hits; AID 652017; in the data active = activation above about 7.8%;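 note: 0% = vehicle wells and 100% = reference activator wells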
MC4R antagonist: human MC4R antagonism in cAMP assay; P32245; MC4R-expressing cells, MTII-stimulated cAMP, LANCE TR-FRET; inhibition, % at 6.5 µM; 360,000 compounds, 0.48% hits; AID 540295;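 active = inhibition above its plate's cutoff, the mean of tested wells on that plate plus 3 SD, cut at about 29% in these data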;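 note: 0% = Melanotan II alone and 100% = Melanotan II plus saturating MCL0020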
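System: U2OS cells stably expressing human melanocortin 4 receptor (MC4R). Reagent: Melanotan II challenge after compound preincubation. Doses: 6.5 µM. Times: 30-min compound, 1-h challenge, 1-h detection, room temperature. Measured by: TR-FRET with Eu-cAMP and labeled anti-cAMP, 671 nm. Replicates: singlicate.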
ATG4B inhibitor: inhibitors of human ATG4B cysteine protease; Q9Y4P1; ATG4B cleavage of LC3-PLA2, NBD-HPC fluorescence, 1 h; inhibition, % at 8.33 µM; 340,000 compounds, 0.51% hits; in the data active = inhibition above about 40%
MPTP block: inhibitors of mitochondrial permeability transition pore. AID 602449. inhibition, % at 10 µM. 360,000 compounds, 1.4% hits. isolated mouse mitochondria, Ca2+ swelling absorbance, 30 min;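 active = inhibition of 50% or more, scaled per plate between neutral and stimulator controls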;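 note: 0% = DMSO wells given calcium and 100% = 1 mM EGTA wells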
U2OS cAMP counter: nonselective cAMP signaling inhibitor, MC4R antagonist counter-screen. shares compounds with MC4R antagonist. parental U2OS, forskolin cAMP, LANCE TR-FRET. inhibition, % at 6.5 µM. 1,600 compounds, 26% hits. AID 602193;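 active = mean inhibition over triplicates above the low-control well mean plus 3 SD, set per campaign, cut at about 13% in these data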;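 note: signal is single emission at 671 nm which falls as cellular cAMP rises; 0% = forskolin-stimulated wells and 100% = buffer without forskolin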
MC4R antag conf: human MC4R cAMP antagonism confirmation | shares compounds with MC4R antagonist | MC4R-expressing cells, MTII-stimulated cAMP, TR-FRET | inhibition, % at 6.5 µM | 1,600 compounds, 27% hits; in the data active = inhibition above about 29%;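 note: 0% = agonist stimulated wells alone and 100% = agonist stimulated wells plus saturating reference antagonist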
MC4R barr conf: human MC4R beta-arrestin agonism confirmation; U2OS MC4R beta-arrestin recruitment, luminescence; scaled DMSO 0%, Melanotan II 100%; shares compounds with MC4R barr agon; 2,400 compounds, 31% hits; activation, % at 8.9 µM;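 active = mean activation across replicates above the hit cutoff set in the earlier primary screen, cut at about 8% in these data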
MOR DOR agonist: activates mu-delta opioid heterodimer, MC4R agonist counter-screen; shares compounds with MC4R barr agon; AID 602194; U2OS PathHunter beta-arrestin, beta-gal luminescence; percent of deltorphin B response, DMSO zero; 2,400 compounds, 5.8% hits; activation, % at 9.2 µM;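 active = mean activation across replicates exceeds the hit threshold derived in the earlier primary screen, cut at about 18% in these data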;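 note: 100% = deltorphin B at 0.9 µM final and 0% = DMSO alone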
Target sequence (P35372 whole entry, looked up): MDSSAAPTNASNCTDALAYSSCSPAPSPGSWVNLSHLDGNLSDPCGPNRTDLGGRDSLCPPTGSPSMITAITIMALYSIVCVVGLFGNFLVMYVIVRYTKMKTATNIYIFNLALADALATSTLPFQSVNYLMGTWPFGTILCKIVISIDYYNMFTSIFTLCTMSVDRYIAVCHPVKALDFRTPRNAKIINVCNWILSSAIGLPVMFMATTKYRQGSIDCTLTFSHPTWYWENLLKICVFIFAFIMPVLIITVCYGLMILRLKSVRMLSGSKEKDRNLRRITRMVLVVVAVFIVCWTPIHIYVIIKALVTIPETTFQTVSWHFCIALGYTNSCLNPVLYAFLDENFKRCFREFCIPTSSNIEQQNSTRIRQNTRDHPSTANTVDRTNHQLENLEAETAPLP
Target sequence (P41143 whole entry, looked up): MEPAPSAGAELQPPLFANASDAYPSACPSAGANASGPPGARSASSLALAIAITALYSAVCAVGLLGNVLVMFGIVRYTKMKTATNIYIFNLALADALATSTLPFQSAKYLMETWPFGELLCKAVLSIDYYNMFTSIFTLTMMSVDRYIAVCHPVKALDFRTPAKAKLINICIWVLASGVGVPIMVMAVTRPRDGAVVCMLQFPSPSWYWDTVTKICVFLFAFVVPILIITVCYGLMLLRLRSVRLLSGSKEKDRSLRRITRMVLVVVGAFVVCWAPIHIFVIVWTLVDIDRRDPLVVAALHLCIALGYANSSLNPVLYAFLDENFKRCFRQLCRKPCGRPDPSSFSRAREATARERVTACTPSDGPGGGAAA
SMARCA2 conf: SMARCA2 activation, confirmation screen. shares compounds with SMARCA2 act. MG213 cells, MMTV-luciferase with dexamethasone, luminescence, overnight; MG213 cells expressing E1A, Rb sequestered; DMSO wells 0%, reference activator 100%. activation, % at 9.1 µM. 3,500 compounds, 30% hits;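 active = activation above its plate's cutoff, the mean activation of tested wells plus 3 SD, cut at about 7.9% in these data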
VP16 Luc act: GAL4-VP16 reporter activation counter-screen | shares compounds with SMARCA2 act | HEK293 GAL4-VP16 pG5luc reporter, luciferase luminescence; scaled: DMSO wells 0%, SAHA wells 100% | activation, % at 9.1 µM | 3,500 compounds, 41% hits;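 active = activation above the solvent-only control well mean plus 3 SD, averaged across control plates, cut at about 5.2% in these data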
* = called active by the depositor; / = no result shown. Shown are actives, neighbours in structure and some others; about 4.1% of the full set was active somewhere.

SMILES	MC4R barr agon	SMARCA2 act	MC4R antagonist	ATG4B inhibitor	MPTP block	MC4R barr conf	MOR DOR agonist	others
O=C(CSc1nc2ccccc2s1)Nc1ccc(Cl)c(C(=O)O)c1	1	-3	1	-14	-2	/	/
NC(=O)c1c(NC(=O)C2COc3ccccc3O2)sc2c1CCN(Cc1ccccc1)C2 (stereo not given)	14*	-1	21	-7	1	1	5
C#CCOc1ccc(/C=C2\SC(=S)N(Cc3cccnc3)C2=O)cc1	13*	-3	2	2	3	3	3
O=C(OCC(=O)N1CCCC1=O)c1nc(Cl)c(Cl)c(Cl)c1Cl	-4	34*	29*	4	-1	/	/	U2OS cAMP counter=23*;MC4R antag conf=47*;SMARCA2 conf=7;VP16 Luc act=4
C=CCn1c(-c2ccccc2)cc(SC)c(C#N)c1=O	12*	-3	-4	-1	0	0	3
COc1ccc(-c2cc(NC(C)=O)c3ncc(-c4cccc(C(C)=O)c4)n3c2)cc1OC	26*	-2	13	/	1	27*	2
OC(c1cc(F)cc(Cl)c1)c1ncc(-c2ccc(Cl)cc2)[nH]1 (stereo not given)	9.8*	-3	-1	/	21	2	7
O=S(=O)(Nc1ccc(Cc2ccncc2)cc1)c1ccc(Cl)c(Cl)c1	-1	-6	9	6	0	/	/
CC(C)CNC(=O)OCc1cn(Cc2cc(F)cc(F)c2)nn1	/	-3	/	/	/	/	/
Cc1ccc(C(=O)NCC(=O)Nc2cccc(C(F)(F)F)c2)cc1	15*	-2	10	5	1	-1	3
COC(=O)[C@]12C[C@H](CC(=O)NCc3ccccc3)C(=O)N(Cc3cccc4ccccc34)C1=C[C@H](COCc1ccccc1)O[C@@H]2C	/	-3	/	/	/	/	/
CC(=O)Nc1ccc(Nc2ncnc3c2cnn3-c2ccccc2)cc1	2	6	5	-18	0	/	/
CC1Sc2ccc(C(=O)OCc3ccccc3Cl)cc2NC1=O (stereo not given)	35*	2	12	7	0	3	6
COc1ccc(-c2cc(C(=O)Nc3ccc4c(c3)OCO4)no2)cc1OC	6	-2	14	3	1	/	/
S=C(Nc1ccccc1)Nc1ccc(Br)cn1	11*	2	0	3	2	3	6
COc1ccc(OC)c(NC(=O)Nc2nc(C(N)CCc3ccccc3)cs2)c1 (stereo not given)	11*	-3	5	/	3	36*	20*
C=C(C)COc1ccc(-c2n[nH]c(C)c2Oc2ccccc2OC)c(O)c1	12*	-1	5	19	7	5	8
Cc1ccc(C(=O)Nc2c(C)cc(-c3ccc(Cl)cc3)oc2=O)cc1	19*	-2	-6	-4	24	0	8
CCN(C)c1nc(C)nc2c1nnn2Cc1ccccc1	/	-5	/	/	/	/	/
Cc1c(Cl)cccc1N=c1c([N+](=O)[O-])nn(-c2ccccc2)n1O	24*	-3	14	2	0	3	9
CCc1ccc(OCC(=O)Nc2cccc3nsnc23)cc1	1	-1	2	-4	0	/	/
Cc1ccc(NC(=S)NNc2ncc(C(F)(F)F)cc2Cl)cc1	-2	-9	6	9	-6	/	/
Cc1ccc(-c2nn(CC(=O)NCc3cc(-c4nn(C)c(=O)c5ccccc45)ccc3C)c(=O)c3ccccc23)cc1	16*	-1	4	-1	-1	25*	6
C=CCN(CC#Cc1ccccn1)Cc1ccc(OC)cc1OC	/	3	/	/	/	/	/
COc1ccc(CNCc2cc3c(C(C)(C)C)nn(-c4ccccc4)c3[nH]c2=O)cc1	15*	-3	10	-5	2	14*	12
SMILES	MC4R barr agon	SMARCA2 act	MC4R antagonist	ATG4B inhibitor	MPTP block	MC4R barr conf	MOR DOR agonist	others
COc1cc(C=Nn2c(-c3ccccc3F)n[nH]c2=S)ccc1OCc1ccccc1	/	-4	/	/	/	/	/
CCOC(=O)c1c(CSC(=N)N)n(-c2ccc(C)cc2)c2cc(Br)c(OC(C)=O)cc12	29*	-1	1	34	0	14*	51*
O=C(CSc1nc2ccccc2nc1N1CCCCC1)N1CCN(S(=O)(=O)c2cc(Cl)ccc2Cl)CC1	/	-3	/	/	/	/	/
C=CCOC(=O)C1=C(C)NC(SCC(=O)Nc2nccs2)=C(C#N)C1c1ccc(Cl)cc1 (stereo not given)	11*	-7	2	-3	0	2	3
COc1ccc([C@H](C)NC[C@H](O)c2ccc(O)c(NC=O)c2)cc1	-1	/	-1	-5	0	/	/
C[C@@H](CO)N(Cc1cn(Cc2ccccc2)nn1)S(=O)(=O)c1ccccc1Br	/	-5	/	/	/	/	/
O=C(OCC(=O)N1CCCC1)c1c[nH]c2ccccc12	-1	7	2	1	-1	/	/
O=C(CSc1nc2ccccc2s1)CSc1nc2ccccc2s1	15*	-3	0	6	4	8	2
O=C(Nc1ccc2c(c1)OCO2)c1cc(-c2ccc(O)cc2)on1	11*	5	-5	9	-2	4	7
COc1ccc(-c2c(Cc3ccccc3)nc(NC(=O)c3ccccc3)n2C)cc1	/	-6	/	/	/	/	/
CCOC(=O)CC(=O)CSc1nc(-c2ccc3c(c2)OCO3)cc(C(F)(F)F)c1C#N	25*	/	28	-1	2	8.9*	5
Cc1cc(-c2nnc3n2N=C(c2ccccc2)CS3)n[nH]1	-2	1	3	-5	0	/	/
